Measured values gathered from unrelated publications.
Each line is one published result; the experiments were not run side by side. Converted amounts (≈) assume the structure as drawn.
Organism: Pseudomonas aeruginosa
Effect on: microbial growth

SMILES	test	test system	conditions	MIC [µg/mL]
CCCCCCNC(=S)Nc1cccc(-c2cc(C(=O)OC)no2)c1	broth dilution	ATCC27853		> 64
CCCCCCCCCCCC(=O)OC[C@H]1O[C@@H](n2cc(C)c(=O)[nH]c2=O)C[C@@H]1OC(=O)c1ccc(C(C)(C)C)cc1	broth dilution			8 (≈ 13.7 µM)
COC(=O)c1cc(-c2cccc(NC(=S)Nc3ccc(OC)cc3)c2)on1	broth dilution	ATCC27853		> 64
CC1(C)SC2C(NC(=O)C(NC(=O)C3=C(O)CN(c4ccccc4)C3=O)c3ccccc3)C(=O)N2C1C(=O)O (stereo not drawn)				100 (≈ 182 µM)
CCOC(=O)c1nnn(-c2cccc(NC(=O)Nc3ccc(Cl)c(Cl)c3)c2)c1C	broth dilution	ATCC27853		> 64
CC1(C)S[C@@H]2[C@H](NC(=O)C(C(=O)O)c3ccccc3)C(=O)N2[C@H]1C(=O)O (stereo partly drawn)				50 (≈ 132 µM)
CCCCCCC#Cc1cncc(-c2nnc(SCc3cc([N+](=O)[O-])cc([N+](=O)[O-])c3)n2C)c1				≥ 20
CC1(C)S[C@@H]2[C@H](NC(=O)[C@H](N)c3ccccc3)C(=O)N2[C@H]1C(=O)O	broth dilution	ATCCBAA2108	drug-resistant strain	> 64
COC(=O)c1cc(-c2cccc(NC(=S)Nc3ccccc3)c2)on1	broth dilution	ATCC27853		> 64
C[n+]1c(/C=C/c2c[nH]c3ccccc23)cc(/C=C2\Sc3ccccc3N2CCCN2CCCC2)c2ccccc21.[I-]	broth dilution	ATCCBAA2108	drug-resistant strain	32
CN[C@@H]1[C@H](O)[C@H](NC)[C@H]2O[C@@]3(O)C(=O)C[C@@H](C)O[C@H]3O[C@@H]2[C@H]1O	broth dilution	PAO1		100 (≈ 301 µM)
C[n+]1c(/C=C/c2c[nH]c3ccccc23)cc(/C=C2\Sc3ccccc3N2CCCN2CCOCC2)c2ccccc21.[I-]	broth dilution	ATCCBAA2108	drug-resistant strain	> 64
COC(=O)c1cc(-c2cccc(NC(=O)NCc3ccccc3)c2)on1	broth dilution	ATCC27853		> 64
CO[C@H]1/C=C/O[C@@]2(C)Oc3c(C)c(O)c4c(O)c(c(/C=N/N5CCN(C)CC5)c(O)c4c3C2=O)NC(=O)/C(C)=C\C=C\[C@H](C)[C@H](O)[C@@H](C)[C@@H](O)[C@@H](C)[C@H](OC(C)=O)[C@@H]1C	broth dilution	ATCCBAA2108	drug-resistant strain	> 64
Oc1cc(Cl)ccc1Oc1ccc(Cl)cc1Cl				> 25
